# Active and inactive are the calls of the source. The rule behind the calls is not given here.
# System: Mus musculus
# Test: Induction of WBC mobilization in Harlan C57BL/6 mouse at 5 to 20 mg/kg, sc after 6 to 8 hrs by LC/MS/MS analysis relative to control
# Type: functional, organism-based
# Method in brief: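 Harlan mice were given a single subcutaneous dose at 5, 10 or 20 mg/kg. Blood was sampled at multiple time points over about 8 h, and each sample was used for both total circulating WBC count and plasma drug level. Counts and concentrations were plotted against time for each dose.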
compound,measurement,value
NCCCCN(C[C@H]1Cc2ccccc2CN1)[C@H]1CCCc2cccnc21,Activity,inactive
